Assay results as given in ChEMBL document CHEMBL4725350, “2-Oxaadamant-1-yl Ureas as Soluble Epoxide Hydrolase Inhibitors: In Vivo Evaluation in a Murine Model of Acute Pancreatitis” (J Med Chem, 2020).
Activity calls are given as the source filed them. The rule behind the calls is not given here.

Experiments:
[1] = species on record: Homo sapiens; assay: Selectivity ratio of inhibition of recombinant human CYP3A4 to IC50 for inhibition of recombinant human soluble epoxide hydrolase using DBF as substrate
[2] = species on record: Homo sapiens; assay: Selectivity ratio of inhibition of recombinant human CYP2C19 to IC50 for inhibition of recombinant human soluble epoxide hydrolase
[3] = Apparent permeability across apical to basolateral side in human Caco-2 cells at 10 uM measured after 2 hrs by LC-MS/MS analysis; conditions: caco-2, 2 h
[4] = species on record: Homo sapiens; assay: Selectivity ratio of inhibition of recombinant human CYP3A4 to IC50 for inhibition of recombinant human soluble epoxide hydrolase using 7-BFC as substrate
[5] = Selectivity ratio of inhibition of recombinant human CYP2C19 to IC50 for inhibition of recombinant mouse soluble epoxide hydrolase
[6] = Selectivity ratio of inhibition of recombinant human CYP2D6 to IC50 for inhibition of recombinant mouse soluble epoxide hydrolase
[7] = species on record: Homo sapiens; assay: Selectivity ratio of inhibition of recombinant human CYP2C9 to IC50 for inhibition of recombinant human soluble epoxide hydrolase
[8] = Selectivity ratio of inhibition of recombinant human CYP2C9 to IC50 for inhibition of recombinant mouse soluble epoxide hydrolase
[9] = Apparent permeability across basolateral to apical side in human Caco-2 cells at 10 uM measured after 2 hrs by LC-MS/MS analysis; conditions: caco-2, 2 h
[10] = AUC (infinity) in CD-1 mouse at 1 mg/kg, ip measured up to 24 hrs by LC-MS analysis; type: ADME, organism-based; parameters: route intraperitoneal, dose 1 mg/kg, time <=24; conditions: in vivo
Outline: (§1)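 Single dose, 1 mg/kg, given to mice intravenously or intraperitoneally. Parameters are taken from the plasma concentration–time profile: T1/2, Tmax, Cmax, C0 (iv only), AUClast, AUCINF_obs, Vz and Cl. Bioavailability is derived from ip versus iv exposure.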

[11] = system: Mus musculus; assay: Protection against cerulein-induced acute pancreatitis in C57BL/6J mouse assessed as reduction in IL-1beta mRNA level at 30 mg/kg administered 24 hrs post-cerulein addition and measured after 24 hrs by Trisure-reagent based RT-PCR analysis; type: functional, organism-based
Outline: (§2)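 Post-induction (treatment) protocol in C57BL/6J mice. Acute pancreatitis is induced by several cerulein administrations, followed by ip sEH inhibitor at 3 or 30 mg/kg. Pancreatic mRNA of TNF-α, IL-1β, MCP-1 and ATF3 is quantified against control and cerulein-only groups. Mean ± SEM, n = 5 per group.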

[12] = system: Mus musculus; assay: Protection against cerulein-induced acute pancreatitis in C57BL/6J mouse assessed as reduction in ATF3 mRNA level at 30 mg/kg administered twice per day for 5 days followed by cerulein addition and measured 24 hrs post-last dose by Trisure-reagent based RT-PCR analysis; type: functional, organism-based; conditions: time 6.0 day
Outline: (§3)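 Pre-induction (prevention) protocol in C57BL/6J mice. Inhibitor is given ip at 30 mg/kg before cerulein induction of acute pancreatitis. Pancreatic mRNA of TNF-α, IL-1β, MCP-1 and ATF3 is compared with control and cerulein-only mice. Mean ± SEM, n = 5 per group.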

[13] = Acute toxicity in CD-1 mouse assessed as effect on behavior at 5 to 80 mg/kg, ip administered daily for 5 days; type: organism-based; conditions: in vivo, 120 h, dose 5-80 mg/kg, time 5 day
Outline: (§4)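 Mice received the compound intraperitoneally once a day for five consecutive days at 5, 10, 20 and 80 mg/kg. Acute toxicity was judged from body weight during treatment, apparent behaviour problems and the presence of petechiae.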

[14] = system: Mus musculus; assay: Protection against cerulein-induced acute pancreatitis in C57BL/6J mouse assessed as reduction in MCP1 mRNA level at 30 mg/kg administered twice per day for 5 days followed by cerulein addition and measured 24 hrs post-last dose by Trisure-reagent based RT-PCR analysis; type: functional, organism-based; conditions: time 6.0 day; outline: as §3
[15] = Tmax in CD-1 mouse at 1 mg/kg, iv measured up to 24 hrs by LC-MS analysis; type: ADME, organism-based; conditions: in vivo; outline: as §1
[16] = Half life in CD-1 mouse at 1 mg/kg, ip measured up to 24 hrs by LC-MS analysis; type: ADME, organism-based; conditions: in vivo; outline: as §1
[17] = Cmax in CD-1 mouse at 1 mg/kg, ip measured up to 24 hrs by LC-MS analysis; type: ADME, organism-based; parameters: route intraperitoneal, dose 1 mg/kg, time <=24; conditions: in vivo; outline: as §1
[18] = Cmax in CD-1 mouse at 1 mg/kg, iv measured up to 24 hrs by LC-MS analysis; type: ADME, organism-based; parameters: route intravenous, dose 1 mg/kg, time <=24; conditions: in vivo; outline: as §1
[19] = system: Mus musculus; assay: Protection against cerulein-induced acute pancreatitis in C57BL/6J mouse assessed as reduction in TNF-alpha mRNA level at 3 mg/kg administered 24 hrs post-cerulein addition and measured after 24 hrs by Trisure-reagent based RT-PCR analysis; type: functional, organism-based; outline: as §2
[20] = Initial plasma concentration in CD-1 mouse at 1 mg/kg, iv measured up to 24 hrs by LC-MS analysis; type: ADME, organism-based; conditions: in vivo; outline: as §1
[21] = AUClast in CD-1 mouse at 1 mg/kg, iv measured up to 24 hrs by LC-MS analysis; type: ADME, organism-based; parameters: route intravenous, dose 1 mg/kg, time <=24; conditions: in vivo; outline: as §1
[22] = AUC (infinity) in CD-1 mouse at 1 mg/kg, iv measured up to 24 hrs by LC-MS analysis; type: ADME, organism-based; parameters: route intravenous, dose 1 mg/kg, time <=24; conditions: in vivo; outline: as §1
[23] = Tmax in CD-1 mouse at 1 mg/kg, ip measured up to 24 hrs by LC-MS analysis; type: ADME, organism-based; conditions: in vivo; outline: as §1
[24] = system: Mus musculus; assay: Protection against cerulein-induced acute pancreatitis in C57BL/6J mouse assessed as reduction in edema at 30 mg/kg administered twice per day for 5 days followed by cerulein addition and measured 24 hrs post-last dose by H and E staining based histological analysis; type: functional, organism-based; conditions: time 6.0 day
Outline: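 H&E-stained pancreas sections are scored for edema and inflammation. Groups are control, cerulein and cerulein plus inhibitor, in both the pre-induction and post-induction cerulein acute pancreatitis models in mice.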

[25] = Clearance in CD-1 mouse at 1 mg/kg, iv measured up to 24 hrs by LC-MS analysis; type: ADME, organism-based; conditions: in vivo; outline: as §1
[26] = Acute toxicity in CD-1 mouse assessed as petechiae at 5 to 80 mg/kg, ip administered daily for 5 days; type: organism-based; conditions: in vivo, 120 h, dose 5-80 mg/kg, time 5 day; outline: as §4

With CC(=O)N1CCC(NC(=O)NC23CC4CC(CC(C4)O2)C3)CC1 the Selectivity ratio [1] was > 100, the Selectivity ratio [2] was > 100 and the Papp [3] was 2.24 ×10⁻⁶ cm/s. The Selectivity ratio [4] was > 100, the Selectivity ratio [5] was > 100 and the Selectivity ratio [6] was > 100. The Selectivity ratio [7] was > 100, the Selectivity ratio [8] was > 100 and the Papp [9] was 9.45 ×10⁻⁶ cm/s.
For CC(C)S(=O)(=O)N1CCC(NC(=O)NC23CC4CC(CC(C4)O2)C3)CC1, the AUC [10] was 35.2 ng·h/mL, the Activity [11] was “Active” and the Activity [12] was “Active”. For the same compound, the Activity [13] was “Non-Toxic”, the Activity [14] was “Active” and the Tmax [15] was 9.6 min. It also gave a t1/2 [16] of 181 min, a Cmax [17] of 117.33 ng/mL and a Cmax [18] of 108.33 ng/mL. The Activity [19] was “inactive”, the C0 [20] was 236.23 ng/mL and the AUClast [21] was 59.1 ng·h/mL. The AUC [22] was 59.63 ng·h/mL, the Tmax [23] was 9.6 min and the Activity [24] was “Active”. The CL [25] was 279.5 mL/min/kg and the Activity [26] was “Non-Toxic”.
